The results in this text go back to ChEMBL document CHEMBL1629448, “Identification and synthesis of novel inhibitors of acetyl-CoA carboxylase with in vitro and in vivo efficacy on fat oxidation” (J Med Chem, 2010).

The Tmax is the time at which the peak concentration occurs. For orientation: AUC(0-inf) means total exposure, with the tail of the curve extrapolated. The low end stands for low exposure, the high end for high exposure. One may read the clearance as the rate of elimination divided by the concentration. As usually defined, the Vd is the apparent volume that relates the amount in the body to the concentration in plasma or blood.

Activity calls are given as the source filed them. The calls are words filed in the database; no cut-off is given here.

Data set [1] in a line: Drug concentration in Wistar rat liver at 10 mg/kg, po measured 6 hrs post dose. It is filed as ADME, organism-based. On the set-up: dose 10 mg/kg, route oral. The conditions noted are these: read-out: Drug uptake. Summed up: (§1)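 Female Wistar rats given a single oral dose of 10 mg/kg in 10% DMSO. Plasma and liver sampled at eight time points over 24 h, three animals killed per time point. Drug levels measured by LC-MS/MS with an internal standard. […] Values are means ± SD (n = 3).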

The nature of data set [2]: Tmax in Wistar rat liver at 10 mg/kg, po. The format is ADME, organism-based. On the set-up: dose 10 mg/kg, route oral. In short, it runs like this: as §1
The next data set deals with Rattus norvegicus. Nature of the data set: Plasma concentration in Wistar rat at 3 mg/kg, iv measured immediately after dosing. It is filed as ADME, organism-based. On the set-up: dose 3 mg/kg, route intravenous. Particulars: in vivo. In short, it runs like this:
(§2)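 Wistar rats given an intravenous bolus of 3 mg/kg in 5% solutol solution. Plasma sampled at eight time points over 24 h. Drug quantified by LC-MS/MS against an internal standard. C0h is the concentration immediately after dosing; AUC0-inf, clearance, t1/2 and Vdss were also derived.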

A short description of data set [3]: AUC (0 to infinity) in Wistar rat liver at 10 mg/kg, po. It is filed as ADME, organism-based. On the set-up: time infinity, dose 10 mg/kg, route oral. Summed up: as §1
Data set [4] addresses T1, Pyruvate carboxylase, mitochondrial (Bos taurus) (UniProt Q29RK2).
T1 sequence (whole entry): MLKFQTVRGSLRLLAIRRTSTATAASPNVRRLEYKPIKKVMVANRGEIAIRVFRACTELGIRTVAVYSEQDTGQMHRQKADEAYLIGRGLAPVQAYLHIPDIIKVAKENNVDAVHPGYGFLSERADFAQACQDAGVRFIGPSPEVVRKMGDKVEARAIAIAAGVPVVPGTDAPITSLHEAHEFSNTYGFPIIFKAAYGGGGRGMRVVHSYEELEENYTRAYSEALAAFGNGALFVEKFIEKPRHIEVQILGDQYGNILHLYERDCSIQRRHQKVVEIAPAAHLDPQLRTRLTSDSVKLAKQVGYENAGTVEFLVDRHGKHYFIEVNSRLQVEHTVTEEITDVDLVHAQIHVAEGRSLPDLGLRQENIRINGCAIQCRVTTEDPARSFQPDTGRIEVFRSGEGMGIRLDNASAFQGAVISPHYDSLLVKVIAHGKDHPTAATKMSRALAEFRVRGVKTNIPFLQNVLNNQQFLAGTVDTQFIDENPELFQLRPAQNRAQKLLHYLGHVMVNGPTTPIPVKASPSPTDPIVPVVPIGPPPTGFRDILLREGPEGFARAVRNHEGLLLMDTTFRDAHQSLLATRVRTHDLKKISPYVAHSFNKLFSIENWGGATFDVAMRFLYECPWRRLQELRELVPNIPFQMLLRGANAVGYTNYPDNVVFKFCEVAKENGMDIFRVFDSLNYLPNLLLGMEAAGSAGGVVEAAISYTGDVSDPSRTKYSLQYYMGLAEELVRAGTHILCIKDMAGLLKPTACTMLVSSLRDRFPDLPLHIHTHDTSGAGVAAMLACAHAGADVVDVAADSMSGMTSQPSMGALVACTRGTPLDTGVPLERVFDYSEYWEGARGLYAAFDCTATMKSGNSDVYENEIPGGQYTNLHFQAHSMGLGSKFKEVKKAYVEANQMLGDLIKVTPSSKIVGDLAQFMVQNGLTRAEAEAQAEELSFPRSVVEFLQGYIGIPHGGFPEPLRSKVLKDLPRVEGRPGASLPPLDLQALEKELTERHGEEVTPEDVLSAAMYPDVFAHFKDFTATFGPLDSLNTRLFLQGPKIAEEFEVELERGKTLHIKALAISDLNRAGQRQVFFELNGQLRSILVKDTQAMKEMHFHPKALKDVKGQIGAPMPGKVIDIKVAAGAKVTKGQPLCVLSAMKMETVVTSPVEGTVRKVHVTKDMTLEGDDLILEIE
Nature of the data set: Inhibition of bovine pyruvate carboxylase.

Data set [5] is described as follows: Clearance in Wistar rat plasma at 3 mg/kg, iv. It is filed as ADME, organism-based. The arrangement: dose 3 mg/kg, route intravenous. Summed up: as §2
The subject of another data set is Hepatocyte. Nature of the data set: Stimulation of fat oxidation in human hepatocytes assessed as release of 3H2O from ss-oxidation of [9,10(n)-3[3H]palmitic acid after 4 hrs. The format is functional, cell-based. Summed up:
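Attached human hepatocytes washed with PBS, then incubated in DMEM with 5 μM ³H-palmitic acid (15000 Bq/ml), 0.2 mg/mL BSA, 500 μM L-carnitine, 0.1% DMSO, 25 mM glucose and inhibitor. Started with 0.5 μCi [³H]palmitate. ³H₂O release measured after 4 h by scintillation. Expressed as fold of the 0 μM control; means ± SEM (n = 4).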

The target in data set [6] is T2, Peroxisome proliferator-activated receptor delta (Homo sapiens) (UniProt Q03181).
T2 sequence (whole entry): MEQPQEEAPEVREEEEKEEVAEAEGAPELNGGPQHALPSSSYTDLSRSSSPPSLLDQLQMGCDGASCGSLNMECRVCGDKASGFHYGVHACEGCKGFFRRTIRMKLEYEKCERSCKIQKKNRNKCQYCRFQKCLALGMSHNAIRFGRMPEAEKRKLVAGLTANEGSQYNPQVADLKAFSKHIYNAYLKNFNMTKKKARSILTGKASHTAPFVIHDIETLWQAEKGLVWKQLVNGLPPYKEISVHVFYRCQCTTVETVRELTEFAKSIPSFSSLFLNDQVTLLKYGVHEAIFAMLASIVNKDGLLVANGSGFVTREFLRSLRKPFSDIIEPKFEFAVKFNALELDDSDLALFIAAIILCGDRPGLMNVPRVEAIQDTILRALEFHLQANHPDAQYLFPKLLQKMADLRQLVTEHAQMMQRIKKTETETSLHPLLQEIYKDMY
Nature of the data set: Inhibition of PPARdelta.

Data set [7] can be described thus: Volume of distribution at steady state in Wistar rat plasma at 3 mg/kg, iv. It is filed as ADME, organism-based. On the set-up: dose 3 mg/kg, route intravenous. Summed up: as §2

Turning to `CC(=O)N[C@@H](C)CCc1ccc(Oc2ccc(OC(C)C)nc2)cc1`, the concentration at 6 h in data set [1] was found to be 7.59 µM. In addition, in [2], the time to peak (Tmax) was determined as 2 h. The same compound returned a concentration with Rattus norvegicus of 5.2 µM. This compound displayed an AUC(0-inf) in [3] of 120 µM·h. Besides, the inhibition entry in [4] and in data set [6] was “inactive” in each case. Besides, the clearance in [5] is 26.7 mL/min/kg. The Activity result in the data set on Hepatocyte is “Dose-dependent effect”. Moreover, the Vd in data set [7] is 2.6 L/kg.
